Data taken from ChEMBL document CHEMBL3407339, “A novel series of thiazolyl-pyrazoline derivatives: synthesis and evaluation of antifungal activity, cytotoxicity and genotoxicity” (Eur J Med Chem, 2015).
≈ marks a conversion by molar mass, not a printed value.

Tests used:
Nakaseomyces glabratus = experiment: Antifungal activity against Candida glabrata clinical isolate after 48 hrs by broth microdilution assay; type: functional
Procedure, shortened: (§1)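 Broth microdilution of DMSO stocks serially diluted in sterile water (4 to 0.0039 mg/mL). Yeasts grown on SDA at 37 °C for 24 h, suspended in double-strength PDB at 10⁵ spores/mL. Incubated at 37 °C for 48 h, then sprayed with 0.5% aqueous TTC. MIC = lowest concentration inhibiting visible growth. Ketoconazole reference.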

Candida albicans = experiment: Antifungal activity against Candida albicans ATCC 90028 after 48 hrs by broth microdilution assay; type: functional; settings: ATCC 90028, 48 h; procedure, shortened: as §1
Candida tropicalis = experiment: Antifungal activity against Candida tropicalis NRLL Y 12968 after 48 hrs by broth microdilution assay; type: functional; settings: NRLL Y 12968, 48 h; procedure, shortened: as §1
Pichia kudriavzevii = experiment: Antifungal activity against Candida krusei NRLL Y 7179 after 48 hrs by broth microdilution assay; type: functional; settings: NRLL Y 7179, 48 h; procedure, shortened: as §1
[Candida] zeylanoides = Antifungal activity against Candida zeylanoides NRLL Y 1774 after 48 hrs by broth microdilution assay; type: functional; settings: Dujonia zeylanoides, NRLL Y 1774, 48 h; procedure, shortened: as §1
Candida parapsilosis = experiment: Antifungal activity against Candida parapsilosis NRLL Y 12696 after 48 hrs by broth microdilution assay; type: functional; settings: Lodderomyces parapsilosis, NRLL Y 12696, 48 h; procedure, shortened: as §1
Aspergillus flavus = experiment: Antifungal activity against Aspergillus flavus NRRL 980 after 72 hrs by broth microdilution assay; type: functional; settings: NRRL 980, 72 h
Procedure, shortened: (§2)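 Compounds dissolved in DMSO, diluted in sterile distilled water from 4 to 0.0039 mg/mL. Molds grown on PDA at 25 °C for 5 days, suspended in double-strength PDB at 10⁵ spores/mL. Incubated at 25 °C for 72 h; mycelial growth read under stereo microscope. MIC = lowest concentration inhibiting visible growth. Ketoconazole reference.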

Aspergillus niger = experiment: Antifungal activity against Aspergillus niger ATCC 1094 after 72 hrs by broth microdilution assay; type: functional; settings: ATCC 1094, 72 h; procedure, shortened: as §2
Aspergillus parasiticus = experiment: Antifungal activity against Aspergillus parasiticus NRRL 465 after 72 hrs by broth microdilution assay; type: functional; settings: NRRL 465, 72 h; procedure, shortened: as §2
Fusarium solani = experiment: Antifungal activity against Fusarium solani NRRL 13414 after 72 hrs by broth microdilution assay; type: functional; settings: NRRL 13414, 72 h; procedure, shortened: as §2
Salmonella typhimurium [1] = experiment: Mutagenicity in Salmonella typhimurium TA98 at 0.156 mg/ml after 48 hrs by AMES MPF assay in presence of Sprague-Dawley rat liver microsomal S9 fraction relative to baseline; type: toxicity, organism-based; settings: salmonella enterica subsp. enterica serovar typhimurium
Procedure, shortened: (§3)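 Ames MPF fluctuation test with TA98/TA100. Overnight cultures (37 °C, 14–16 h) mixed with exposure medium; ±Aroclor-1254-induced rat liver S9 (final 4.5% v/v). Compounds in DMSO, 0.156–5 mg/mL. 90 min exposure at 37 °C, then indicator medium; 48 wells per concentration, 48 h at 37 °C, in triplicate. Yellow wells counted; fold induction over baseline (mean + 1 SD of zero-dose control).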

Salmonella typhimurium [2] = experiment: Mutagenicity in Salmonella typhimurium TA98 at 0.3125 mg/ml after 48 hrs by AMES MPF assay in presence of Sprague-Dawley rat liver microsomal S9 fraction relative to baseline; type: toxicity, organism-based; settings: salmonella enterica subsp. enterica serovar typhimurium; procedure, shortened: as §3
Salmonella typhimurium [3] = experiment: Mutagenicity in Salmonella typhimurium TA98 at 0.625 mg/ml after 48 hrs by AMES MPF assay in presence of Sprague-Dawley rat liver microsomal S9 fraction relative to baseline; type: toxicity, organism-based; settings: salmonella enterica subsp. enterica serovar typhimurium; procedure, shortened: as §3
Salmonella typhimurium [4] = experiment: Mutagenicity in Salmonella typhimurium TA98 at 1.25 mg/ml after 48 hrs by AMES MPF assay in presence of Sprague-Dawley rat liver microsomal S9 fraction relative to baseline; type: toxicity, organism-based; settings: salmonella enterica subsp. enterica serovar typhimurium; procedure, shortened: as §3
Salmonella typhimurium [5] = experiment: Mutagenicity in Salmonella typhimurium TA98 at 2.5 mg/ml after 48 hrs by AMES MPF assay in presence of Sprague-Dawley rat liver microsomal S9 fraction relative to baseline; type: toxicity, organism-based; settings: salmonella enterica subsp. enterica serovar typhimurium; procedure, shortened: as §3
Salmonella typhimurium [6] = experiment: Mutagenicity in Salmonella typhimurium TA98 at 5 mg/ml after 48 hrs by AMES MPF assay in presence of Sprague-Dawley rat liver microsomal S9 fraction relative to baseline; type: toxicity, organism-based; settings: salmonella enterica subsp. enterica serovar typhimurium; procedure, shortened: as §3
Salmonella typhimurium [7] = experiment: Mutagenicity in Salmonella typhimurium TA98 at 0.156 mg/ml after 48 hrs by AMES MPF assay in absence of Sprague-Dawley rat liver microsomal S9 fraction relative to baseline; type: toxicity, organism-based; settings: salmonella enterica subsp. enterica serovar typhimurium; procedure, shortened: as §3
Salmonella typhimurium [8] = experiment: Mutagenicity in Salmonella typhimurium TA98 at 0.3125 mg/ml after 48 hrs by AMES MPF assay in absence of Sprague-Dawley rat liver microsomal S9 fraction relative to baseline; type: toxicity, organism-based; settings: salmonella enterica subsp. enterica serovar typhimurium; procedure, shortened: as §3
Salmonella typhimurium [9] = experiment: Mutagenicity in Salmonella typhimurium TA98 at 0.625 mg/ml after 48 hrs by AMES MPF assay in absence of Sprague-Dawley rat liver microsomal S9 fraction relative to baseline; type: toxicity, organism-based; settings: salmonella enterica subsp. enterica serovar typhimurium; procedure, shortened: as §3
Salmonella typhimurium [10] = experiment: Mutagenicity in Salmonella typhimurium TA98 at 1.25 mg/ml after 48 hrs by AMES MPF assay in absence of Sprague-Dawley rat liver microsomal S9 fraction relative to baseline; type: toxicity, organism-based; settings: salmonella enterica subsp. enterica serovar typhimurium; procedure, shortened: as §3
Salmonella typhimurium [11] = experiment: Mutagenicity in Salmonella typhimurium TA98 at 2.5 mg/ml after 48 hrs by AMES MPF assay in absence of Sprague-Dawley rat liver microsomal S9 fraction relative to baseline; type: toxicity, organism-based; settings: salmonella enterica subsp. enterica serovar typhimurium; procedure, shortened: as §3
Salmonella typhimurium [12] = experiment: Mutagenicity in Salmonella typhimurium TA98 at 5 mg/ml after 48 hrs by AMES MPF assay in absence of Sprague-Dawley rat liver microsomal S9 fraction relative to baseline; type: toxicity, organism-based; settings: salmonella enterica subsp. enterica serovar typhimurium; procedure, shortened: as §3
Salmonella typhimurium [13] = experiment: Mutagenicity in Salmonella typhimurium TA100 at 0.156 mg/ml after 48 hrs by AMES MPF assay in presence of Sprague-Dawley rat liver microsomal S9 fraction relative to baseline; type: toxicity, organism-based; settings: salmonella enterica subsp. enterica serovar typhimurium; procedure, shortened: as §3
Salmonella typhimurium [14] = experiment: Mutagenicity in Salmonella typhimurium TA100 at 0.3125 mg/ml after 48 hrs by AMES MPF assay in presence of Sprague-Dawley rat liver microsomal S9 fraction relative to baseline; type: toxicity, organism-based; settings: salmonella enterica subsp. enterica serovar typhimurium; procedure, shortened: as §3
Salmonella typhimurium [15] = experiment: Mutagenicity in Salmonella typhimurium TA100 at 0.625 mg/ml after 48 hrs by AMES MPF assay in presence of Sprague-Dawley rat liver microsomal S9 fraction relative to baseline; type: toxicity, organism-based; settings: salmonella enterica subsp. enterica serovar typhimurium; procedure, shortened: as §3
Salmonella typhimurium [16] = experiment: Mutagenicity in Salmonella typhimurium TA100 at 1.25 mg/ml after 48 hrs by AMES MPF assay in presence of Sprague-Dawley rat liver microsomal S9 fraction relative to baseline; type: toxicity, organism-based; settings: salmonella enterica subsp. enterica serovar typhimurium; procedure, shortened: as §3
Salmonella typhimurium [17] = experiment: Mutagenicity in Salmonella typhimurium TA100 at 2.5 mg/ml after 48 hrs by AMES MPF assay in presence of Sprague-Dawley rat liver microsomal S9 fraction relative to baseline; type: toxicity, organism-based; settings: salmonella enterica subsp. enterica serovar typhimurium; procedure, shortened: as §3
Salmonella typhimurium [18] = experiment: Mutagenicity in Salmonella typhimurium TA100 at 5 mg/ml after 48 hrs by AMES MPF assay in presence of Sprague-Dawley rat liver microsomal S9 fraction relative to baseline; type: toxicity, organism-based; settings: salmonella enterica subsp. enterica serovar typhimurium; procedure, shortened: as §3
Salmonella typhimurium [19] = experiment: Mutagenicity in Salmonella typhimurium TA100 at 0.156 mg/ml after 48 hrs by AMES MPF assay in absence of Sprague-Dawley rat liver microsomal S9 fraction relative to baseline; type: toxicity, organism-based; settings: salmonella enterica subsp. enterica serovar typhimurium; procedure, shortened: as §3
Salmonella typhimurium [20] = experiment: Mutagenicity in Salmonella typhimurium TA100 at 0.3125 mg/ml after 48 hrs by AMES MPF assay in absence of Sprague-Dawley rat liver microsomal S9 fraction relative to baseline; type: toxicity, organism-based; settings: salmonella enterica subsp. enterica serovar typhimurium; procedure, shortened: as §3
Salmonella typhimurium [21] = experiment: Mutagenicity in Salmonella typhimurium TA100 at 0.625 mg/ml after 48 hrs by AMES MPF assay in absence of Sprague-Dawley rat liver microsomal S9 fraction relative to baseline; type: toxicity, organism-based; settings: salmonella enterica subsp. enterica serovar typhimurium; procedure, shortened: as §3
Salmonella typhimurium [22] = experiment: Mutagenicity in Salmonella typhimurium TA100 at 1.25 mg/ml after 48 hrs by AMES MPF assay in absence of Sprague-Dawley rat liver microsomal S9 fraction relative to baseline; type: toxicity, organism-based; settings: salmonella enterica subsp. enterica serovar typhimurium; procedure, shortened: as §3
Salmonella typhimurium [23] = experiment: Mutagenicity in Salmonella typhimurium TA100 at 2.5 mg/ml after 48 hrs by AMES MPF assay in absence of Sprague-Dawley rat liver microsomal S9 fraction relative to baseline; type: toxicity, organism-based; settings: salmonella enterica subsp. enterica serovar typhimurium; procedure, shortened: as §3
Salmonella typhimurium [24] = experiment: Mutagenicity in Salmonella typhimurium TA100 at 5 mg/ml after 48 hrs by AMES MPF assay in absence of Sprague-Dawley rat liver microsomal S9 fraction relative to baseline; type: toxicity, organism-based; settings: salmonella enterica subsp. enterica serovar typhimurium; procedure, shortened: as §3
A549 = experiment: Antiproliferative activity against human A549 cells after 24 hrs by XTT assay; type: functional, cell-based; settings: A549, 24 h
Procedure, shortened: (§4)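 A549 cells in RPMI and NIH/3T3 cells in DMEM, each with fetal calf serum, antibiotics and 7.5% NaHCO₃, at 37 °C, 5% CO₂. Seeded at 20,000 cells/well, 24 h, then compounds added in medium at 500–3.9 doses (final DMSO <0.1%) for 24 h. XTT read after 3 h at 480 nm (ref 680 nm). IC₅₀ by non-linear regression; triplicates; cisplatin control.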

[25] = Cytotoxicity against mouse NIH/3T3 cells after 24 hrs by XTT assay; type: cell-based; settings: NIH3T3, 24 h; procedure, shortened: as §4

## Cc1ccc(C2=NN(c3nc(-c4ccc(S(C)(=O)=O)cc4)cs3)C(c3ccc(F)cc3)C2)s1 (stereo unspecified)
Nakaseomyces glabratus
  MIC: 125 µg/mL (≈ 251 µM)
Candida albicans
  MIC: 250 µg/mL (≈ 502 µM)
Candida tropicalis
  MIC: 250 µg/mL (≈ 502 µM)
Pichia kudriavzevii
  MIC: 250 µg/mL (≈ 502 µM)
[Candida] zeylanoides
  MIC: 250 µg/mL (≈ 502 µM)
Candida parapsilosis
  MIC: 250 µg/mL (≈ 502 µM)
Aspergillus flavus
  MIC: 125 µg/mL (≈ 251 µM)
Aspergillus niger
  MIC: 250 µg/mL (≈ 502 µM)
Aspergillus parasiticus
  MIC: 250 µg/mL (≈ 502 µM)
Fusarium solani
  MIC: 250 µg/mL (≈ 502 µM)
Salmonella typhimurium [1]
  fold change (FC): 0.41
Salmonella typhimurium [2]
  fold change (FC): 0.27
Salmonella typhimurium [3]
  fold change (FC): 1.63
Salmonella typhimurium [4]
  fold change (FC): 0.95
Salmonella typhimurium [5]
  fold change (FC): 1.36
Salmonella typhimurium [6]
  fold change (FC): 0.81
Salmonella typhimurium [7]
  fold change (FC): 0.67
Salmonella typhimurium [8]
  fold change (FC): 0.22
Salmonella typhimurium [9]
  fold change (FC): 0.44
Salmonella typhimurium [10]
  fold change (FC): 0.89
Salmonella typhimurium [11]
  fold change (FC): 0.67
Salmonella typhimurium [12]
  fold change (FC): 0.89
Salmonella typhimurium [13]
  fold change (FC): 0.73
Salmonella typhimurium [14]
  fold change (FC): 0.73
Salmonella typhimurium [15]
  fold change (FC): 0.93
Salmonella typhimurium [16]
  fold change (FC): 0.8
Salmonella typhimurium [17]
  fold change (FC): 1.26
Salmonella typhimurium [18]
  fold change (FC): 0.93
Salmonella typhimurium [19]
  fold change (FC): 0.78
Salmonella typhimurium [20]
  fold change (FC): 1.04
Salmonella typhimurium [21]
  fold change (FC): 0.99
Salmonella typhimurium [22]
  fold change (FC): 0.52
Salmonella typhimurium [23]
  fold change (FC): 0.52
Salmonella typhimurium [24]
  fold change (FC): 1.09
A549
  IC50: > 500 µg/mL
[25]
  IC50: 374 µg/mL (≈ 751 µM)
